Test results from ChEMBL document CHEMBL4831482 (Eur J Med Chem, 2021).
Values after ≈ are worked out from the molar mass of the structure shown. Values belong to the compound of their own block, whether it stands above or below them. Active and inactive are the calls of the source. The rule behind the calls is not given here. Where a SMILES comes first, the peptide text is derived from it. The star is where a group is joined. Boc = CC(C)(C)OC(=O)*; NHBn = c1ccc(CN*)cc1

Legend:
[1] = test system: Cryptococcus neoformans; assay: Antifungal activity against Cryptococcus neoformans ATCC 90113 assessed as inhibition of fungal growth by CLSI method; assay type: functional, organism-based
[2] = test system: Aspergillus fumigatus; assay: Antifungal activity against Aspergillus fumigatus ATCC 1022 assessed as inhibition of fungal growth by CLSI method; assay type: functional, organism-based
[3] = test system: Candida albicans; assay: Antifungal activity against Candida albicans ATCC 10231 assessed as inhibition of fungal growth by CLSI method; assay type: functional, organism-based
[4] = test system: Vero; assay: Cytotoxicity against African green monkey Vero cells assessed as reduction in cell viability incubated for 48 hrs by Neutral red assay; assay type: cell-based; details: chlorocebus sabaeus
How it was run: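 VERO monkey kidney cells seeded at 25,000 cells/well and incubated 24 h to confluency. Peptide added, then a further 48 h incubation. Viability read by neutral red uptake.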

[5] = test system: Klebsiella pneumoniae; assay: Antibacterial activity against Klebsiella pneumoniae ATCC BAA1705 assessed as inhibition of bacterial growth by CLSI method; assay type: functional, organism-based
[6] = test system: Escherichia coli; assay: Antibacterial activity against Escherichia coli ATCC 35218 assessed as inhibition of bacterial growth by CLSI method; assay type: functional, organism-based
[7] = test system: Pseudomonas aeruginosa; assay: Antibacterial activity against Pseudomonas aeruginosa ATCC 27853 assessed as inhibition of bacterial growth by CLSI method; assay type: functional, organism-based
[8] = test system: Enterococcus; assay: Antibacterial activity against vancomycin resistant Enterococcus ATCC MP-1 assessed as inhibition of bacterial growth by CLSI method; assay type: functional, organism-based
[9] = test system: Staphylococcus aureus; assay: Antibacterial activity against methicillin-resistant Staphylococcus aureus ATCC 33591 assessed as inhibition of bacterial growth by CLSI method; assay type: functional, organism-based

Compound: Cl.Cl.N=C(N)NCCC[C@H](NC(=O)[C@H](Cc1c[nH]c2ccccc12)NC(=O)[C@@H](N)Cc1c[nH]c(-c2ccc(-c3ccccc3)cc2)n1)C(=O)NCc1ccccc1
IC50 [1]: 1.17 µg/mL | MIC [1]: 5 µg/mL | IC50 [6]: > 20 µg/mL | IC50 [7]: 18.7 µg/mL | MIC [7]: > 20 µg/mL | IC50 [8]: 8.33 µg/mL | MIC [8]: 20 µg/mL | Activity [2]: inactive | Activity [3]: inactive | Activity [4]: > 10 µg/mL | Activity [5]: inactive | IC50 [9]: 4.44 µg/mL | MIC [9]: 5 µg/mL

Compound: CCCCc1ccc(-c2nc(C[C@H](NC(=O)OC(C)(C)C)C(=O)N[C@@H](Cc3c[nH]c4ccccc34)C(=O)N[C@@H](CCCNC(=N)N)C(=O)OC)c[nH]2)cc1
IC50 [1]: 1.99 µg/mL (≈ 2.68 µM) | MIC [1]: 2.5 µg/mL (≈ 3.36 µM) | IC50 [6]: 17.9 µg/mL (≈ 24 µM) | MIC [6]: > 20 µg/mL | IC50 [7]: > 20 µg/mL | IC50 [8]: 7.82 µg/mL (≈ 10.5 µM) | MIC [8]: 20 µg/mL (≈ 26.9 µM) | Activity [2]: inactive | Activity [3]: inactive | Activity [4]: > 10 µg/mL | Activity [5]: inactive | IC50 [9]: 9.29 µg/mL (≈ 12.5 µM) | MIC [9]: 10 µg/mL (≈ 13.4 µM)

Compound: CCc1ccc(-c2nc(C[C@H](N)C(=O)N[C@@H](Cc3c[nH]c4ccccc34)C(=O)N[C@@H](CCCNC(=N)N)C(=O)OC)c[nH]2)cc1.Cl.Cl
IC50 [1]: 1.85 µg/mL | MIC [1]: 2.5 µg/mL | IC50 [6]: 17.4 µg/mL | MIC [6]: > 20 µg/mL | IC50 [7]: > 20 µg/mL | IC50 [8]: > 20 µg/mL | Activity [2]: inactive | Activity [3]: inactive | Activity [4]: > 10 µg/mL | Activity [5]: inactive | IC50 [9]: > 20 µg/mL

Compound: COC(=O)[C@H](CCCNC(=N)N)NC(=O)[C@H](Cc1c[nH]c2ccccc12)NC(=O)[C@H](Cc1c[nH]c(-c2ccc(C)cc2)n1)NC(=O)OC(C)(C)C
IC50 [1]: 7.66 µg/mL (≈ 10.9 µM) | MIC [1]: > 20 µg/mL | Activity [2]: inactive | Activity [3]: inactive | Activity [4]: > 10 µg/mL | Activity [5]: inactive

Compound: Cc1ccc(-c2nc(C[C@H](NC(=O)OC(C)(C)C)C(=O)N[C@@H](Cc3c[nH]c4ccccc34)C(=O)N[C@@H](CCCNC(=N)N)C(=O)NCc3ccccc3)c[nH]2)cc1
IC50 [1]: 4.34 µg/mL (≈ 5.59 µM) | MIC [1]: 5 µg/mL (≈ 6.44 µM) | IC50 [6]: > 20 µg/mL | IC50 [7]: > 20 µg/mL | IC50 [8]: > 20 µg/mL | Activity [2]: inactive | Activity [3]: inactive | Activity [4]: > 10 µg/mL | Activity [5]: inactive | IC50 [9]: 17.5 µg/mL (≈ 22.5 µM) | MIC [9]: 20 µg/mL (≈ 25.7 µM)

Compound: CC(C)(C)OC(=O)N[C@@H](Cc1c[nH]cn1)C(=O)N[C@@H](Cc1c[nH]c2ccccc12)C(=O)N[C@@H](CCCNC(=N)N)C(=O)NCc1ccccc1 (Boc-His-Trp-Arg-NHBn)
IC50 [1]: > 20 µg/mL | Activity [2]: inactive | Activity [3]: inactive | Activity [4]: > 10 µg/mL | Activity [5]: inactive

Compound: CC(C)(C)OC(=O)N[C@@H](Cc1c[nH]c(-c2ccc(-c3ccccc3)cc2)n1)C(=O)N[C@@H](Cc1c[nH]c2ccccc12)C(=O)N[C@@H](CCCNC(=N)N)C(=O)NCc1ccccc1
IC50 [1]: 2.15 µg/mL (≈ 2.56 µM) | MIC [1]: 2.5 µg/mL (≈ 2.98 µM) | IC50 [6]: > 20 µg/mL | IC50 [7]: 19.8 µg/mL (≈ 23.6 µM) | IC50 [8]: 8.82 µg/mL (≈ 10.5 µM) | MIC [8]: 10 µg/mL (≈ 11.9 µM) | Activity [2]: inactive | Activity [3]: inactive | Activity [4]: > 10 µg/mL | Activity [5]: inactive | IC50 [9]: 4.56 µg/mL (≈ 5.43 µM) | MIC [9]: 10 µg/mL (≈ 11.9 µM)

Compound: CCc1ccc(-c2nc(C[C@H](NC(=O)OC(C)(C)C)C(=O)N[C@@H](Cc3c[nH]c4ccccc34)C(=O)N[C@@H](CCCNC(=N)N)C(=O)OC)c[nH]2)cc1
IC50 [1]: 9.66 µg/mL (≈ 13.5 µM) | MIC [1]: > 20 µg/mL | Activity [2]: inactive | Activity [3]: inactive | Activity [4]: > 10 µg/mL | Activity [5]: inactive

Compound: Cl.Cl.N=C(N)NCCC[C@H](NC(=O)[C@H](Cc1c[nH]c2ccccc12)NC(=O)[C@@H](N)Cc1c[nH]cn1)C(=O)NCc1ccccc1 (H-His-Trp-Arg-NHBn)
IC50 [1]: 4.92 µg/mL | MIC [1]: 10 µg/mL | Activity [2]: inactive | Activity [3]: inactive | Activity [4]: > 10 µg/mL | Activity [5]: inactive

Compound: COC(=O)[C@H](CCCNC(=N)N)NC(=O)[C@H](Cc1c[nH]c2ccccc12)NC(=O)[C@H](Cc1c[nH]c(-c2ccc(-c3ccccc3)cc2)n1)NC(=O)OC(C)(C)C
IC50 [1]: 8.06 µg/mL (≈ 10.6 µM) | MIC [1]: > 20 µg/mL | IC50 [6]: > 20 µg/mL | IC50 [7]: > 20 µg/mL | Activity [2]: inactive | Activity [3]: inactive | Activity [4]: > 10 µg/mL | Activity [5]: inactive | IC50 [9]: 16.3 µg/mL (≈ 21.3 µM) | MIC [9]: > 20 µg/mL

Compound: COC(=O)[C@H](CCCNC(=N)N)NC(=O)[C@H](Cc1c[nH]c2ccccc12)NC(=O)[C@@H](N)Cc1c[nH]cn1.Cl.Cl (H-His-Trp-Arg-OMe)
IC50 [1]: 2.41 µg/mL | MIC [1]: 10 µg/mL | Activity [2]: inactive | Activity [3]: inactive | Activity [4]: > 10 µg/mL | Activity [5]: inactive

Continued, in another order:

MIC [1]: 5 µg/mL
Compound: Cc1ccc(-c2nc(C[C@H](N)C(=O)N[C@@H](Cc3c[nH]c4ccccc34)C(=O)N[C@@H](CCCNC(=N)N)C(=O)NCc3ccccc3)c[nH]2)cc1.Cl.Cl
IC50 [1]: 3.36 µg/mL | Activity [2]: inactive | Activity [3]: inactive | Activity [4]: > 10 µg/mL | Activity [5]: inactive

MIC [1]: 1.25 µg/mL (≈ 1.35 µM)
Compound: C[C@@H]1[C@H](O)[C@@H](C)/C=C/C=C/C=C/C=C/C=C/C=C/C=C/[C@H](O[C@@H]2O[C@H](C)[C@@H](O)[C@H](N)[C@@H]2O)C[C@@H]2O[C@](O)(C[C@@H](O)C[C@@H](O)[C@H](O)CC[C@@H](O)C[C@@H](O)CC(=O)O[C@H]1C)C[C@H](O)[C@H]2C(=O)O [AMPHOTERICIN B]

MIC [1]: 10 µg/mL
Compound: Cl.Cl.N=C(N)NCCC[C@H](NC(=O)[C@H](Cc1c[nH]c2ccccc12)NC(=O)[C@@H](N)Cc1c[nH]c(-c2ccccc2)n1)C(=O)NCc1ccccc1
IC50 [1]: 5.31 µg/mL | Activity [2]: inactive | Activity [3]: inactive | Activity [4]: > 10 µg/mL | Activity [5]: inactive

MIC [1]: > 20 µg/mL
Compound: COC(=O)[C@H](CCCNC(=N)N)NC(=O)[C@H](Cc1c[nH]c2ccccc12)NC(=O)[C@@H](N)Cc1c[nH]c(-c2ccccc2)n1.Cl.Cl
IC50 [1]: 9.23 µg/mL | Activity [2]: inactive | Activity [3]: inactive | Activity [4]: > 10 µg/mL | Activity [5]: inactive

MIC [1]: > 20 µg/mL
Compound: COC(=O)[C@H](CCCNC(=N)N)NC(=O)[C@H](Cc1c[nH]c2ccccc12)NC(=O)[C@H](Cc1c[nH]c(-c2ccccc2)n1)NC(=O)OC(C)(C)C
IC50 [1]: 8.85 µg/mL (≈ 12.9 µM) | Activity [2]: inactive | Activity [3]: inactive | Activity [4]: > 10 µg/mL | Activity [5]: inactive

MIC [1]: > 20 µg/mL
Compound: CC(C)(C)OC(=O)N[C@@H](Cc1c[nH]c(-c2ccccc2)n1)C(=O)N[C@@H](Cc1c[nH]c2ccccc12)C(=O)N[C@@H](CCCNC(=N)N)C(=O)NCc1ccccc1
IC50 [1]: 7.93 µg/mL (≈ 10.4 µM) | Activity [2]: inactive | Activity [3]: inactive | Activity [4]: > 10 µg/mL | Activity [5]: inactive

MIC [1]: > 20 µg/mL
Compound: COC(=O)[C@H](CCCNC(=N)N)NC(=O)[C@H](Cc1c[nH]c2ccccc12)NC(=O)[C@@H](N)Cc1c[nH]c(-c2ccc(C)cc2)n1.Cl.Cl
IC50 [1]: 8.98 µg/mL | Activity [2]: inactive | Activity [3]: inactive | Activity [4]: > 10 µg/mL | Activity [5]: inactive
